Laboratory results as given in ChEMBL document CHEMBL2396525, “Synthesis and anti-HCMV activity of 1-[ω-(phenoxy)alkyl]uracil derivatives and analogues thereof” (Bioorg Med Chem, 2013).
Activity calls are given as the source filed them. The rule behind the calls is not given here.

Legend:
Sindbis virus = experiment: Antiviral activity against Sindbis virus; assay type: functional, organism-based
Method in brief: (§1)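 Confluent HEL, Vero, HeLa or MDCK cell cultures were inoculated with 100 CCID50 of virus alongside varying compound concentrations. Cytopathicity was scored when it reached completion in untreated virus controls. EC50 is the concentration that reduces virus-induced cytopathogenicity by 50%.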

Influenza B virus = experiment: Antiviral activity against Influenza B virus; assay type: functional, organism-based
Method in brief: (§2)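 The assay was a cell-based cytopathicity inhibition test on confluent monolayers with serial compound dilutions. EC50 was the concentration that reduced virus-induced cytopathicity by 50%.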

HEL = experiment: Cytotoxicity against HEL; assay type: cell-based; conditions: human
Human alphaherpesvirus 2 [1] = experiment: Antiviral activity against Herpes simplex virus type 2 G; assay type: functional, organism-based; conditions: strain G; method in brief: as §1
Vaccinia virus = experiment: Antiviral activity against Vaccinia virus Lederle; assay type: functional, organism-based; conditions: Orthopoxvirus vaccinia
Human alphaherpesvirus 3 [2] = experiment: Antiviral activity against Varicella-zoster virus YS; assay type: functional, organism-based
Method in brief: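 VZV was assayed by plaque formation. Confluent cell cultures received 10 or 100 PFU with varying compound concentrations, and plaques were recorded once complete in untreated infected controls. EC50 is the concentration that reduces plaque formation by 50%.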

Influenza A virus [3] = experiment: Antiviral activity against Influenza virus A virus H3N2; assay type: functional, organism-based; method in brief: as §2
[4] = Cytotoxicity against HEL assessed as minimum cytotoxic concentration required to cause microscopically detectable alteration in cell morphology; assay type: cell-based; conditions: human, HEL cells
Influenza A virus [5] = experiment: Antiviral activity against Influenza virus A virus H1N1; assay type: functional, organism-based; method in brief: as §2
Punta Toro virus = experiment: Antiviral activity against Punta Toro virus; assay type: functional, organism-based; method in brief: as §1
Human alphaherpesvirus 3 [6] = experiment: Antiviral activity against Varicella-zoster virus OKA; assay type: functional; conditions: strain Oka vaccine
Method in brief: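 Confluent cell monolayers were infected with 10 or 100 PFU of VZV in the presence of serial compound dilutions. Plaque formation was recorded once untreated infected controls reached completion. EC50 was the concentration that reduced plaque formation by 50%.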

[7] = tested on: Human immunodeficiency virus 1; experiment: Antiviral activity against HIV1 3B infected in human CEM cells assessed as inhibition of virus-induced giant cell formation after 4 to 5 days; assay type: functional, organism-based; conditions: CCRF-CEM
Method in brief: (§3)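 CEM cells at about 3 × 10^5 cells/mL were infected with 100 CCID50 of HIV per mL, with compound dilutions present. They were incubated 4–5 days at 37 °C in humidified CO2, and syncytia were scored microscopically. EC50 is the concentration that inhibits giant cell formation by 50%.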

Feline coronavirus = experiment: Antiviral activity against Feline coronavirus; assay type: functional, organism-based
Human betaherpesvirus 5 [8] = experiment: Antiviral actiivty against Human herpesvirus 5 Davis infected in HEL assessed as reduction of virus-induced plaque formation; assay type: functional, organism-based; conditions: Human betaherpesvirus 5, Davis
Method in brief: (§4)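 HCMV strains AD-169 and Davis were tested on confluent human embryonic lung fibroblast monolayers infected with 100 PFU in the presence of serial compound concentrations. Plaques were counted once formation was complete in untreated infected controls. EC50 is the concentration that cuts plaque formation by 50%.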

Human alphaherpesvirus 1 [9] = experiment: Antiviral activity against Herpes simplex virus type 1 KOS; assay type: functional, organism-based; method in brief: as §1
[10] = tested on: Respiratory syncytial virus; experiment: Antiviral activity against Respiratory syncytial virus Long; assay type: functional, organism-based; method in brief: as §1
Human alphaherpesvirus 2 [11] = experiment: Antiviral activity against Herpes simplex virus type 2 Lyons; assay type: functional, organism-based; method in brief: as §1
Human betaherpesvirus 5 [12] = experiment: Antiviral actiivty against Human herpesvirus 5 AD169 infected in HEL assessed as reduction of virus-induced plaque formation; assay type: functional, organism-based; conditions: Human betaherpesvirus 5, AD169; method in brief: as §4
Human alphaherpesvirus 1 [13] = experiment: Antiviral activity against thymidine kinase deficient acyclovir-resistant Herpes simplex virus type 1 KOS; assay type: functional, organism-based
Coxsackievirus B4 = experiment: Antiviral activity against Coxsackie B4 virus; assay type: functional, organism-based; method in brief: as §1
[14] = tested on: Mammalian orthoreovirus 1; experiment: Antiviral activity against Reovirus-1; assay type: functional, organism-based; method in brief: as §1
[15] = tested on: Vesicular stomatitis virus; experiment: Antiviral activity against Vesicular stomatitis virus; assay type: functional, organism-based
Human respirovirus 3 = experiment: Antiviral activity against Parainfluenza virus 3; assay type: functional, organism-based; method in brief: as §1
[16] = tested on: Human immunodeficiency virus 2; experiment: Antiviral activity against HIV2 ROD infected in human CEM cells assessed as inhibition of virus-induced giant cell formation after 4 to 5 days; assay type: functional, organism-based; conditions: ISOLATE ROD, CCRF-CEM; method in brief: as §3
[17] = Cytotoxicity against human CEM cells; assay type: cell-based; conditions: CCRF-CEM (CEM) cells

Row | Compound | Activity (Sindbis virus) | Activity (Influenza B virus) | CC50 (HEL) | Activity (Human alphaherpesvirus 2 [1]) | Activity (Vaccinia virus) | Activity (Human alphaherpesvirus 3 [2]) | Activity (Influenza A virus [3]) | MCC [4] | Activity (Influenza A virus [5]) | Activity (Punta Toro virus) | Activity (Human alphaherpesvirus 3 [6]) | Activity (Feline coronavirus) | EC50 (Human betaherpesvirus 5 [8]) | Activity (Human alphaherpesvirus 1 [9]) | Activity [10] | Activity (Human alphaherpesvirus 2 [11]) | EC50 (Human betaherpesvirus 5 [12]) | Activity (Human alphaherpesvirus 1 [13]) | Activity (Coxsackievirus B4) | Activity [14] | further results
1 | O=c1[nH]c(=O)n(CCCCCOc2ccc(Br)cc2)cc1I | inactive | inactive | > 100 µM | inactive | inactive | inactive | inactive | ≥ 100 µM | inactive | inactive | inactive | inactive | 20 µM | inactive | inactive | inactive | 13 µM | inactive | inactive | inactive | Activity [7]: inactive; Activity [15]: inactive; Activity (Human respirovirus 3): inactive; Activity [16]: inactive
2 | CC(C)(C)c1ccc(OCCCCCn2ccc(=O)[nH]c2=O)cc1 | inactive | inactive | 40 µM | inactive | inactive | inactive | inactive | 100 µM | inactive | inactive | inactive | inactive | 12 µM | inactive | inactive | inactive | 14 µM | inactive | inactive | inactive | Activity [7]: inactive; Activity [15]: inactive; Activity (Human respirovirus 3): inactive; Activity [16]: inactive
3 | Cc1cc(C)cc(OCCCCCn2ccc(=O)[nH]c2=O)c1 | inactive | inactive | > 100 µM | inactive | inactive | inactive | inactive | > 100 µM | inactive | inactive | inactive | inactive | > 100 µM | inactive | inactive | inactive | > 100 µM | inactive | inactive | inactive | EC50 ([7]; Human immunodeficiency virus 1, 3B): 24 µM; CC50 [17]: 154 µM; Activity [15]: inactive; Activity (Human respirovirus 3): inactive; Activity [16]: inactive
4 | O=c1ccn(CCCCCOc2ccc(Br)cc2)c(=O)[nH]1 | inactive | inactive | > 100 µM | inactive | inactive | inactive | inactive | 100 µM | inactive | inactive | inactive | inactive | 12 µM | inactive | inactive | inactive | 9.4 µM | inactive | inactive | inactive | Activity [7]: inactive; Activity [15]: inactive; Activity (Human respirovirus 3): inactive; Activity [16]: inactive
